Assay results from ChEMBL document CHEMBL1148248, “Potentiation of cytotoxic drug activity in human tumour cell lines, by amine-substituted 2-arylbenzimidazole-4-carboxamide PARP-1 inhibitors” (Bioorg Med Chem Lett, 2004).
pKi: −log10 of the molar value.

Assays:
[1] = molecular target: Poly [ADP-ribose] polymerase 1 (Homo sapiens, UniProt P09874)
LoVo [2] = test: Cytotoxic potentiation factor of temoxolomide in human LoVo cancer cell line at 0.4 uM concentration; assay type: functional
How it was run: (§1)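 Exponentially growing cells were exposed to increasing concentrations of cytotoxic drug (temozolomide or topotecan), alone or with PARP-1 inhibitor fixed at 0.4 µM. Drugs were added from DMSO stocks, giving 1% DMSO final. Growth was read by SRB assay and normalised to the 1% DMSO control or to inhibitor alone. PF50 is the ratio of drug GI50 alone to drug GI50 with inhibitor.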

LoVo [3] = test: Compound was evaluated for cytotoxic potentiation factor of topotecan in human LoVo cancer cell line at 0.4 uM concentration; assay type: functional
How it was run: as §1

A549 [4] = test: Compound was evaluated for cytotoxic potentiation factor of topotecan in human A549 tumor cell line at 0.4 uM concentration; assay type: functional
How it was run: as §1

A549 [5] = test: Cytotoxic potentiation factor of temoxolomide in human A549 tumor cell line at 0.4 uM concentration; assay type: functional
How it was run: as §1

Chain of Poly [ADP-ribose] polymerase 1 (P09874 whole entry): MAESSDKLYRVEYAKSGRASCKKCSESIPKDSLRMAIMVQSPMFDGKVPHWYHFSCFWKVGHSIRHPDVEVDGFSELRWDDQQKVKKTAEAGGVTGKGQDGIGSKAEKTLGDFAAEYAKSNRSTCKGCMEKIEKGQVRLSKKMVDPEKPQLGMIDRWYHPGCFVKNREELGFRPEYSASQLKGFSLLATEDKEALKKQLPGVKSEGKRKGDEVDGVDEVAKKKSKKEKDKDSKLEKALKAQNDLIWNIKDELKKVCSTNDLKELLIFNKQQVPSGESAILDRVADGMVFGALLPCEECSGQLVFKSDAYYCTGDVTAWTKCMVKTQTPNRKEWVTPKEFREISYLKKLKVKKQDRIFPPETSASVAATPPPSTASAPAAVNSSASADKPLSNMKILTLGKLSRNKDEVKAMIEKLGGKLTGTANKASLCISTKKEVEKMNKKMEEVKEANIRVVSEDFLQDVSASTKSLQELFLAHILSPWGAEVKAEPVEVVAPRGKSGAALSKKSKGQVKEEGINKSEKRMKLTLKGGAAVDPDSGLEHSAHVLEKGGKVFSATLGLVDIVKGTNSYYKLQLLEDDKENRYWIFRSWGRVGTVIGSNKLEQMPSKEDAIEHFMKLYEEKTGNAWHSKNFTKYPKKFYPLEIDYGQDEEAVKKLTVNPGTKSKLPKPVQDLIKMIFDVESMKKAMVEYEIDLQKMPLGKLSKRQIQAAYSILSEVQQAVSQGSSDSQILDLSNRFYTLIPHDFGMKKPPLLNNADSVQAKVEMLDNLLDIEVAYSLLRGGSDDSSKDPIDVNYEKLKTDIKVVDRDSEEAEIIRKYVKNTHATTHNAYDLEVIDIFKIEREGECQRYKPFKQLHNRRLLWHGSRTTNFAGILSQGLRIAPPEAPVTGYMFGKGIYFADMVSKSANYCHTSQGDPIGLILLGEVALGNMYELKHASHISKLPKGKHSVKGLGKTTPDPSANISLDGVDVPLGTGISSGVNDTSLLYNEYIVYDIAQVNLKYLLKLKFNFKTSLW

Row | Structure (SMILES) | pKi [1] | PF50 (LoVo [2]) | PF50 (LoVo [3]) | PF50 (A549 [4]) | PF50 (A549 [5])
1 | CN1CCN(Cc2ccc(-c3nc4c(C(N)=O)cccc4[nH]3)cc2)CC1 | 8.06 | – | – | – | –
2 | CN(C)Cc1cccc(-c2nc3c(C(N)=O)cccc3[nH]2)c1 | 8.25 | 1.7 | 1.4 | – | –
3 | NC(=O)c1cccc2[nH]c(-c3ccc(CN4CCCCC4)cc3)nc12 | 8.14 | – | – | – | –
4 | NC(=O)c1cccc2[nH]c(-c3cccc(CN(CCO)CCO)c3)nc12 | 6.57 | – | – | 1.1 | 1.1
5 | NC(=O)c1cccc2[nH]c(-c3ccc(CN(CCO)CCO)cc3)nc12 | 8.35 | – | – | – | –
6 | NC(=O)c1cccc2[nH]c(-c3cccc(CN4CCCC4)c3)nc12 | 7.99 | 1.7 | 1.1 | – | –
7 | NC(=O)c1cccc2[nH]c(-c3ccc(CN4CCOCC4)cc3)nc12 | 7.92 | – | – | – | –
8 | CN(C)Cc1ccc(-c2nc3c(C(N)=O)cccc3[nH]2)cc1 | 8.35 | 4 | 1.7 | 1.9 | 1.6
9 | NC(=O)c1cccc2[nH]c(-c3cccc(CN4CCOCC4)c3)nc12 | 7.51 | – | – | – | –
10 | NC(=O)c1cccc2[nH]c(-c3ccc(CN4CCCC4)cc3)nc12 | 8.23 | 5.2 | 1.5 | 1.8 | 1.5
11 | CN1CCN(Cc2cccc(-c3nc4c(C(N)=O)cccc4[nH]3)c2)CC1 | 8.01 | – | – | – | –
